From PMC4230422 (Journal of Experimental & Clinical Cancer Research : CR, 2014)
Blank lines part the entries; values can stand above or below the molecule they belong to.

Key:
[1] = system: VM-CUB1; experiment: CellTiter-Glo ATP cell viability assay, VM-CUB1; format: cell-based, human; conditions: VM-CUB1, 72 h of HDAC8 inhibitor treatment
Outline: (§1)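 UCCs kept in DMEM GlutaMAX-I plus 10% FCS at 37°C, 5% CO2. Cells seeded in 96-well plates and grown 24 h, then given one treatment at the indicated inhibitor concentrations (10 mM DMSO stock) or DMSO for 72 h. Viable cells read as total cellular ATP by CellTiter-Glo luminescence. IC50 and dose-response curves fitted by non-linear regression.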

[2] = system: SW-1710; experiment: CellTiter-Glo ATP cell viability assay, SW-1710; format: cell-based, human; conditions: SW-1710, 72 h of HDAC8 inhibitor treatment
Outline: as §1

[3] = system: RT-112; experiment: CellTiter-Glo ATP cell viability assay, RT-112; format: cell-based, human; conditions: RT-112, 72 h of HDAC8 inhibitor treatment
Outline: as §1

[4] = system: 639-V; experiment: CellTiter-Glo ATP cell viability assay, 639-V; format: cell-based, human; conditions: 72 h of HDAC8 inhibitor treatment
Outline: as §1

[5] = system: UM-UC-3; experiment: CellTiter-Glo ATP cell viability assay, UM-UC-3; format: cell-based, human; conditions: UM-UC-3, 72 h of HDAC8 inhibitor treatment
Outline: as §1

[6] = system: Normal Uroepithelial Control; experiment: CellTiter-Glo ATP cell viability assay, normal uroepithelial control; format: cell-based, human; conditions: 72 h of HDAC8 inhibitor treatment
Outline: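 Normal urothelial cells isolated from ureters after nephrectomy, grown in keratinocyte serum-free medium with 0.25 ng/ml EGF and 12.5 μg/ml bovine pituitary extract. Seeded in 96-well plates for 24 h, then treated once with the indicated inhibitor concentrations (10 mM DMSO stock) or DMSO for 72 h. Read by CellTiter-Glo total-ATP luminescence. IC50 from non-linear regression.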

[7] = system: VM-CUB1; experiment: Colony forming assay, VM-CUB1; format: cell-based, human; conditions: VM-CUB1, 72 h treatment at IC50 concentrations
Outline: (§2)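 After a single 72 h inhibitor or DMSO treatment, cells were replated at 500 to 1,000 cells per well in 6-well plates and grown 10 days. Then PBS-washed, fixed briefly in 50% methanol and 10 min in 100% methanol, and Giemsa-stained. Colony number and size measured by image analysis against the DMSO control.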

[8] = system: urothelial cancer cell lines (UCCs); experiment: CellTiter-Glo ATP cell viability assay, urothelial cancer cell line panel; format: cell-based, human; conditions: 72 h inhibitor treatment
Outline: as §1

[9] = system: SW-1710; experiment: Colony forming assay, SW-1710; format: cell-based, human; conditions: SW-1710, 72 h treatment at IC50 concentrations
Outline: as §2

[10] = system: RT-112; experiment: Colony forming assay, RT-112; format: cell-based, human; conditions: RT-112, 72 h treatment at IC50 concentrations
Outline: as §2

[11] = system: 639-V; experiment: Colony forming assay, 639-V; format: cell-based, human; conditions: 72 h treatment at IC50 concentrations
Outline: as §2

[12] = system: UM-UC-3; experiment: Colony forming assay, UM-UC-3; format: cell-based, human; conditions: UM-UC-3, 72 h treatment at IC50 concentrations
Outline: as §2

[13] = system: VM-CUB1; experiment: Wound healing migration assay, VM-CUB1; format: cell-based, human; conditions: VM-CUB1, IC50 concentrations, especially after 6 - 12 h
[14] = system: UM-UC-3; experiment: Wound healing migration assay, UM-UC-3; format: cell-based, human; conditions: UM-UC-3, IC50 concentrations, especially after 6 - 12 h
[15] = system: thymidylate synthase (TS); experiment: Western blot of thymidylate synthase in UCCs; format: cell-based, human; conditions: inhibitor IC50, 72 h
[16] = system: p21; experiment: Western blot of p21 in UCCs; format: cell-based, human
[17] = system: acetylated α-tubulin; experiment: Western blot of acetylated α-tubulin in UCCs; format: cell-based, human; conditions: all cell lines, inhibitor IC50, 72 h
[18] = system: urothelial cancer cell lines (UCCs); experiment: Cell cycle analysis by flow cytometry; format: cell-based, human; conditions: for G1-fraction / G2/M-arrest: VM-CUB1, SW-1710, 639-V and UM-UC-3 cells, inhibitor IC50, 72 h; for sub-G1 fraction: VM-CUB1 and SW-1710, inhibitor IC50, 72 h
Outline: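 UCCs grown in DMEM GlutaMAX-I with 10% FCS at 37°C and 5% CO2. One inhibitor dose was given 24 h after seeding (10 mM DMSO stock), with DMSO as solvent control and the pan-HDAC inhibitor SAHA (2.5 μM). After 72 h, attached and floating cells were stained in PI buffer (50 μg/ml PI, 0.1% sodium citrate, 0.1% Triton X-100) and run on flow cytometry. Sub-G1 counted as apoptotic.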

[19] = system: acetylated histone H3 and H4; experiment: Western blot of histone H3 and H4 acetylation; format: cell-based, human; conditions: for H4 acetylation: 639-V, inhibitor IC50, 72 h
Outline: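 Histone acetylation checked after 72 h inhibitor or DMSO treatment. 1 μg of each sample run on 15% SDS-PAGE and transferred to PVDF. Probed for acetylated H3 (1:2,000), total H3 (1:1,000), acetylated H4 (1:1,000) and total H4 (1:500). Blocking in 5% milk/TBST, primary 1 h at room temperature or overnight at 4°C, HRP-conjugated secondaries.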

[20] = system: HDAC1, HDAC2 and HDAC3; experiment: Expression of other class I HDACs; format: cell-based, human; conditions: SW-1710 and VM-CUB1 cells, inhibitor IC50, 72 h, western blot
[21] = system: HDAC6; conditions: in vitro; cited from earlier work
[22] = system: PARP; experiment: Western blot of PARP cleavage in UCCs; format: cell-based, human; conditions: SW-1710, inhibitor IC50, 72 h
[23] = VM-CUB1, SW-1710 and UM-UC-3 cells
[24] = SW-1710 and 639-V, inhibitor IC50, 72 h

- IC50 [2]: ≥ 50 µM
Structure (SMILES): O=C(NO)c1cccc2ccccc12 [Compound 2, 1-napthohydroxamic acid, reference compound]
- IC50 [1]: ≥ 50 µM
- IC50 [3]: ≥ 50 µM
- IC50 ([3]; listed as c2): > 50 µM
- IC50 [4]: ≥ 50 µM
- IC50 [5]: ≥ 50 µM
- IC50 [6]: ≥ 50 µM
- clonogenic growth [7]: inhibited clonogenicity

- IC50 [2]: 20.8 µM
Structure (SMILES): O=C(/C=C/Cc1cccc2ccccc12)NO [Compound 5, δ-naphtyl-trans 2-butenoil hydroxamic acid]
- IC50 [1]: 18.7 µM
- IC50 [3]: 9.7 µM
- IC50 ([3]; listed as c5): ~9.7 µM
- IC50 [4]: 12.6 µM
- IC50 [5]: 18.9 µM
- IC50 [6]: 24.2 µM
- viability of all UCCs [8]: significantly reduced
- clonogenic growth [7]: completely abolished
- clonogenic growth [9]: no effect
- clonogenic growth [10]: moderate reduction of colony numbers
- clonogenic growth [11]: moderate reduction of colony numbers
- clonogenic growth [12]: moderate reduction of colony numbers
- wound healing (relative scratch size) vs DMSO control [13]: clear difference
- wound healing (relative scratch size) vs DMSO control [14]: clear difference
- expression of thymidylate synthase (TS) ([15]; 639-V and RT-112 cells): No effects
- expression of thymidylate synthase (TS) [15, 23]: weakly reduced
- p21 expression [16, 24]: decreased
- acetylated α-tubulin ([17]; listed as c5): strong increase
- G1-fraction [18]: significant decrease
- G2/M-arrest [18]: indications of a G2/M-arrest
- sub-G1 fraction [18]: significant increase
- H4 acetylation [19]: slight increase
- protein expression of HDAC1 and HDAC2/3 [20]: slightly reduced
- inhibition of HDAC6 [21]: do not inhibit HDAC6 efficiently

- IC50 [2]: 18.8 µM
Structure (SMILES): O=C(NO)c1ccc(-c2cccc3ccccc23)cc1 [Compound 6, 4-naphtyl-benzoil hydroxamic acid]
- IC50 [1]: 16 µM
- IC50 [3]: 9.1 µM
- IC50 ([3]; listed as c6): ~9.1 µM
- IC50 [4]: 18.6 µM
- IC50 [5]: 18.2 µM
- IC50 [6]: 10.2 µM
- viability of all UCCs [8]: significantly reduced
- clonogenic growth [7]: most efficient
- clonogenic growth [9]: active
- clonogenic growth [10]: active
- clonogenic growth [11]: most efficient
- clonogenic growth [12]: most efficient
- wound healing (relative scratch size) vs DMSO control [13]: clear difference
- wound healing (relative scratch size) vs DMSO control [14]: clear difference
- expression of thymidylate synthase (TS) ([15]; 639-V and RT-112 cells): No effects
- expression of thymidylate synthase (TS) [15, 23]: weakly reduced
- cleavage of PARP [22]: Increased cleavage of PARP
- p21 expression [16, 24]: decreased
- p21 expression ([16]; UM-UC-3, inhibitor IC50, 72 h): decreased
- acetylated α-tubulin ([17]; listed as c6): strong increase
- G1-fraction [18]: significant decrease
- G2/M-arrest [18]: indications of a G2/M-arrest
- sub-G1 fraction [18]: significant increase
- H4 acetylation [19]: slight increase
- protein expression of HDAC1 and HDAC2/3 [20]: slightly reduced
- inhibition of HDAC6 [21]: do not inhibit HDAC6 efficiently

Structure (SMILES): O=C(CCCCCCC(=O)Nc1ccccc1)NO [SAHA, suberoylanilide hydroxamic acid, reference compound]
- histone H3 or H4 acetylation ([19]; SAHA control): led to a change
